Measurements reported in ChEMBL document CHEMBL5058577, “EUbOPEN Chemogenomics Library 2 (Multiplex)” (2022).

System: Fibroblast
Experiment: Multiplex assay against human fibroblast
Type: toxicity, cell-based
Method in brief: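 Live cells were stained at seeding with Hoechst33342, BioTracker Green Microtubule Cytoskeleton Dye, MitoTracker Red and Annexin V Alexa Fluor 680. Following compound addition, they were imaged on a CQ1 microscope at 37°C and 5% CO2 and gated by CellPathfinder machine learning into Hoechst high-intensity objects or normal cells, with normal cells split into healthy, pyknosed or fragmented nuclei and pyknosed cells into mitotic or apoptotic. Tubulin, mitochondrial-mass and membrane-permeability phenotypes are per cents of healthy-nucleus cells.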

[1] = 12 h, 1 µM, compound concentration 1 uM, replicate 1
[2] = 12 h, 1 µM, compound concentration 1 uM, replicate 2
[3] = 12 h, 10 µM, compound concentration 10 uM, replicate 1
[4] = 12 h, 10 µM, compound concentration 10 uM, replicate 2
[5] = 24 h, 1 µM, compound concentration 1 uM, replicate 1
[6] = 24 h, 1 µM, compound concentration 1 uM, replicate 2
[7] = 24 h, 10 µM, compound concentration 10 uM, replicate 1
[8] = 24 h, 10 µM, compound concentration 10 uM, replicate 2
[9] = 48 h, 1 µM, compound concentration 1 uM, replicate 1
[10] = 48 h, 1 µM, compound concentration 1 uM, replicate 2
[11] = 48 h, 10 µM, compound concentration 10 uM, replicate 1
[12] = 48 h, 10 µM, compound concentration 10 uM, replicate 2

CCCCCC(O)/C=C/[C@H]1C(=O)CC(O)C1C/C=C\CCCC(=O)O (some centres undefined)
Population Apoptotic (%) [1]: 52%
Population Fragmented Nuclei (%) [1]: 24%
Population Healthy Nuclei (%) [1]: 65%
Population Hoechst High Intensity Objects (%) [1]: 1%
Population Membrane Permeable-Phenotype (%) [1]: 0%
Population Mitochondria Different-Phenotype (%) [1]: 4%
Population Mitotic Cells (%) [1]: 47%
Population Normal (%) [1]: 98%
Population Pyknosed Nuclei (%) [1]: 10%
Population Tubulin-Different-Phenotype (%) [1]: 19%
Total Cell Count [1]: 172
Population Apoptotic (%) [2]: 50%
Population Fragmented Nuclei (%) [2]: 40%
Population Healthy Nuclei (%) [2]: 41%
Population Hoechst High Intensity Objects (%) [2]: 2%
Population Membrane Permeable-Phenotype (%) [2]: 7%
Population Mitochondria Different-Phenotype (%) [2]: 20%
Population Mitotic Cells (%) [2]: 50%
Population Normal (%) [2]: 97%
Population Pyknosed Nuclei (%) [2]: 18%
Population Tubulin-Different-Phenotype (%) [2]: 52%
Total Cell Count [2]: 169
Population Apoptotic (%) [3]: 42%
Population Fragmented Nuclei (%) [3]: 16%
Population Healthy Nuclei (%) [3]: 69%
Population Hoechst High Intensity Objects (%) [3]: 0%
Population Membrane Permeable-Phenotype (%) [3]: 0%
Population Mitochondria Different-Phenotype (%) [3]: 1%
Population Mitotic Cells (%) [3]: 57%
Population Normal (%) [3]: 99%
Population Pyknosed Nuclei (%) [3]: 13%
Population Tubulin-Different-Phenotype (%) [3]: 16%
Total Cell Count [3]: 139
Population Apoptotic (%) [4]: 34%
Population Fragmented Nuclei (%) [4]: 20%
Population Healthy Nuclei (%) [4]: 56%
Population Hoechst High Intensity Objects (%) [4]: 2%
Population Membrane Permeable-Phenotype (%) [4]: 3%
Population Mitochondria Different-Phenotype (%) [4]: 7%
Population Mitotic Cells (%) [4]: 65%
Population Normal (%) [4]: 97%
Population Pyknosed Nuclei (%) [4]: 23%
Population Tubulin-Different-Phenotype (%) [4]: 41%
Total Cell Count [4]: 101
Population Apoptotic (%) [5]: 35%
Population Fragmented Nuclei (%) [5]: 20%
Population Healthy Nuclei (%) [5]: 70%
Population Hoechst High Intensity Objects (%) [5]: 0%
Population Membrane Permeable-Phenotype (%) [5]: 0%
Population Mitochondria Different-Phenotype (%) [5]: 2%
Population Mitotic Cells (%) [5]: 64%
Population Normal (%) [5]: 99%
Population Pyknosed Nuclei (%) [5]: 8%
Population Tubulin-Different-Phenotype (%) [5]: 21%
Total Cell Count [5]: 169
Population Apoptotic (%) [6]: 50%
Population Fragmented Nuclei (%) [6]: 41%
Population Healthy Nuclei (%) [6]: 50%
Population Hoechst High Intensity Objects (%) [6]: 1%
Population Membrane Permeable-Phenotype (%) [6]: 4%
Population Mitochondria Different-Phenotype (%) [6]: 10%
Population Mitotic Cells (%) [6]: 50%
Population Normal (%) [6]: 98%
Population Tubulin-Different-Phenotype (%) [6]: 47%
Total Cell Count [6]: 184
Population Apoptotic (%) [7]: 61%
Population Fragmented Nuclei (%) [7]: 17%
Population Healthy Nuclei (%) [7]: 72%
Population Hoechst High Intensity Objects (%) [7]: 2%
Population Membrane Permeable-Phenotype (%) [7]: 1%
Population Mitochondria Different-Phenotype (%) [7]: 3%
Population Mitotic Cells (%) [7]: 38%
Population Normal (%) [7]: 97%
Population Pyknosed Nuclei (%) [7]: 9%
Population Tubulin-Different-Phenotype (%) [7]: 21%
Total Cell Count [7]: 138
Population Apoptotic (%) [8]: 33%
Population Fragmented Nuclei (%) [8]: 18%
Population Healthy Nuclei (%) [8]: 59%
Population Hoechst High Intensity Objects (%) [8]: 4%
Population Membrane Permeable-Phenotype (%) [8]: 3%
Population Mitochondria Different-Phenotype (%) [8]: 1%
Population Mitotic Cells (%) [8]: 66%
Population Normal (%) [8]: 95%
Population Pyknosed Nuclei (%) [8]: 21%
Population Tubulin-Different-Phenotype (%) [8]: 29%
Total Cell Count [8]: 101
Population Apoptotic (%) [9]: 50%
Population Fragmented Nuclei (%) [9]: 27%
Population Healthy Nuclei (%) [9]: 66%
Population Hoechst High Intensity Objects (%) [9]: 3%
Population Membrane Permeable-Phenotype (%) [9]: 0%
Population Mitochondria Different-Phenotype (%) [9]: 2%
Population Mitotic Cells (%) [9]: 50%
Population Normal (%) [9]: 96%
Population Pyknosed Nuclei (%) [9]: 5%
Population Tubulin-Different-Phenotype (%) [9]: 19%
Total Cell Count [9]: 175
Population Apoptotic (%) [10]: 30%
Population Fragmented Nuclei (%) [10]: 47%
Population Healthy Nuclei (%) [10]: 46%
Population Hoechst High Intensity Objects (%) [10]: 2%
Population Membrane Permeable-Phenotype (%) [10]: 3%
Population Mitochondria Different-Phenotype (%) [10]: 7%
Population Mitotic Cells (%) [10]: 70%
Population Normal (%) [10]: 97%
Population Tubulin-Different-Phenotype (%) [10]: 42%
Total Cell Count [10]: 186
Population Apoptotic (%) [11]: 63%
Population Fragmented Nuclei (%) [11]: 17%
Population Healthy Nuclei (%) [11]: 74%
Population Hoechst High Intensity Objects (%) [11]: 4%
Population Membrane Permeable-Phenotype (%) [11]: 0%
Population Mitochondria Different-Phenotype (%) [11]: 0%
Population Mitotic Cells (%) [11]: 36%
Population Normal (%) [11]: 95%
Population Pyknosed Nuclei (%) [11]: 8%
Population Tubulin-Different-Phenotype (%) [11]: 14%
Total Cell Count [11]: 141
Population Apoptotic (%) [12]: 33%
Population Fragmented Nuclei (%) [12]: 30%
Population Healthy Nuclei (%) [12]: 61%
Population Hoechst High Intensity Objects (%) [12]: 0%
Population Membrane Permeable-Phenotype (%) [12]: 6%
Population Mitochondria Different-Phenotype (%) [12]: 3%
Population Mitotic Cells (%) [12]: 66%
Population Normal (%) [12]: 99%
Population Tubulin-Different-Phenotype (%) [12]: 47%
Total Cell Count [12]: 104
